Test results from ChEMBL document CHEMBL5120853, “Tolypocladamide H and the Proposed Tolypocladamide NRPS in Tolypocladium Species” (J Nat Prod, 2022).
pEC50: −log10 of the molar value. “And” between values parts separate entries of the source, which are not always exact repeats. Identical values can stand only once. Square brackets hold non-standard residues; d marks the D form. Peptide text beside a SMILES is read from it. * marks the point of attachment. Bmt = C/C=C/C[C@@H](C)[C@@H](O)[C@H](N)C(=O)O; Decanoyl = CCCCCCCCCC(=O)*; Leu(ol) = CC(C)C[C@H](N)CO; Aib = CC(C)(N)C(=O)O

What was measured:
Enterococcus faecium = assay: Antibacterial activity against Enterococcus faecium ATCC BAA-2317 assessed as inhibition of bacterial growth; type: functional
Procedure, shortened: (§1)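 Strains grown in ATCC-recommended media in culture tubes at 37 °C with shaking at 225 rpm for 3–8 h, back-diluted to about 10^6 cfu/mL, and incubated in triplicate in 384-well plates with a dilution series of test agent. DMSO vehicle served as negative control; linezolid (E. faecium) and ampicillin (S. aureus) were positive controls. MIC recorded.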

Staphylococcus aureus = assay: Antibacterial activity against Staphylococcus aureus ATCC 25923 assessed as inhibition of bacterial growth; type: functional; procedure, shortened: as §1
HeLa = assay: Cytotoxicity against human HeLa cells assessed as reduction in cell viability incubated for 72 hrs by CellTiter-Glo luminescent cell viability assay; type: functional, cell-based
Procedure, shortened: (§2)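 HUVECs (primary, limited passages) were kept in medium 200PRF with low serum growth supplement. HeLa and MCF-7 were kept in MEM with Earle's salts, L-glutamine, 10% FBS and 1% pen/strep. Cells were seeded at 5000 (HUVEC), 2000 (HeLa) or 3000 (MCF-7) per well and treated after 18 h for 72 h (final DMSO ≤0.1%). Viability read by ATP luminescence, vehicle = 100%; EC50 derived.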

MCF7 = assay: Cytotoxicity against human MCF7 cells assessed as reduction in cell viability incubated for 72 hrs by CellTiter-Glo luminescent cell viability assay; type: functional, cell-based; conditions: MCF7, 72 h; procedure, shortened: as §2
[1] = Cytotoxicity against HUVEC assessed as reduction in cell viability incubated for 72 hrs by CellTiter-Glo luminescent cell viability assay; type: toxicity, cell-based; conditions: human, HUVEC cells; procedure, shortened: as §2

Row | MIC (Enterococcus faecium) | MIC (Staphylococcus aureus) | Structure (SMILES) | pEC50 (HeLa) | pEC50 (MCF7) | EC50 at 72 h [1] [µM]
1 | 22 µg/mL and 16 µM | 11 µg/mL and 8 µM | C/C=C/C[C@@H](C)[C@@H](O)[C@H](NC(=O)[C@@H]1CCCN1C(=O)C(C)(C)NC(=O)CCCCCCCCC)C(=O)NC(C)(C)C(=O)N[C@@H](CCC(N)=O)C(=O)N[C@@H](CCC(N)=O)C(=O)NC(C)(C)C(=O)NC(C)(C)C(=O)N[C@@H](CCC(N)=O)C(=O)N[C@H](C(=O)N[C@H](CO)CC(C)C)C(C)C (Decanoyl-[Aib]P[Bmt][Aib]QQ[Aib][Aib]QV[Leu(ol)]) | 4.52 | 3.97 | 8
2 | 30 µg/mL and 89 µM | – | CC(=O)NC[C@H]1CN(c2ccc(N3CCOCC3)c(F)c2)C(=O)O1 [LINEZOLID] | – | – | –
